Data reported in ChEMBL document CHEMBL2390828, “Synthesis and biological characterization of spiro[2H-(1,3)-benzoxazine-2,4'-piperidine] based histone deacetylase inhibitors” (Eur J Med Chem, 2013).
Values belong to the molecule of their own block, whether it stands above or below them. Calls of active or inactive are those of the source. No cut-off for these calls is given here.

Legend:
[1] = tested on: Mus musculus; experiment: Inhibition of HDAC in human HCT116 cells […] in CD1 mouse at 75 to 150 mg/kg, po administered 5 days a week for 2 weeks by immunohistochemistry relative to control; assay type: functional, organism-based; conditions: HCT-116
How it was run: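 Tumours came from HCT116 xenograft-bearing CD-1 nude mice dosed orally at 75 or 150 mg/kg once daily, 5 days/week for 2 weeks. Sections were taken at the end of treatment from vehicle and treated mice. Histone acetylation was stained by immunohistochemistry (anti-acetyl H4 clone T25, 1:13,000) and scored by positive cells and signal intensity.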

[2] = target: Histone deacetylase 2 (Homo sapiens, UniProt Q92769); experiment: Inhibition of HDAC2 (unknown origin)
[3] = target: Histone deacetylase; experiment: Inhibition of HDAC in human Hela cell nuclear extract after 15 mins; assay type: protein assay
[4] = Volume of distribution at steady state in CD1 mouse at 5 mg/kg, iv and 15 mg/kg, po; assay type: ADME, organism-based; conditions: in vivo, read-out: Vdss
How it was run: (§1)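 CD-1 mice got single doses of 5 mg/kg iv or 15 mg/kg orally. The iv vehicle was water with 3% DMSO and 9.7% encapsin. The oral vehicle was water with 5% DMSO and 9.5% encapsin. Plasma PK parameters were calculated, including AUC0–∞, clearance, half-life, Vss, cmax and oral bioavailability.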

[5] = tested on: HCT-116; experiment: Cytotoxicity against human HCT116 cells; assay type: functional, cell-based
[6] = AUC (0 to infinity) in CD1 mouse at 5 mg/kg, iv; assay type: ADME, organism-based; set-up: time infinity, dose 5 mg/kg, route intravenous; conditions: plasma; how it was run: as §1
[7] = AUC (0 to infinity) in CD1 mouse at 15 mg/kg, po; assay type: ADME, organism-based; set-up: time infinity, dose 15 mg/kg, route oral; conditions: plasma; how it was run: as §1
[8] = Terminal half life in CD1 mouse at 5 mg/kg, iv and 15 mg/kg, po; assay type: ADME, organism-based; conditions: in vivo, read-out: beta t1/2 (converted); how it was run: as §1
[9] = tested on: A549; experiment: Cytotoxicity against human A549 cells; assay type: functional, cell-based
[10] = Permeability from apical to basolateral side across human Caco2 cells after 2 hrs by LC-MS analysis; assay type: ADME, cell-based; conditions: Caco-2, read-out: permeability
[11] = tested on: HCT-116; experiment: Induction of apoptosis in human HCT116 cells assessed as increase in sub-G1 population after 24 hrs by propidium iodide staining-based FACS analysis; assay type: functional, cell-based
How it was run: (§2)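 HCT116 colon carcinoma cells were exposed to several concentrations for 24 h. Cell-cycle profiles were read by flow cytometry, with G0/G1, G2/M and sub-G1 fractions scored.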

[12] = tested on: HCT-116; experiment: Antitumor activity against human HCT116 cells […] in po dosed CD1 mouse administered 5 days a week for 2 weeks relative to control; assay type: functional, organism-based
How it was run: (§3)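 Female CD-1 nude mice received 5 × 10⁶ HCT116 cells subcutaneously in the flank. Once tumours reached 100 mm³, dosing was 75 or 150 mg/kg orally, once daily, 5 days/week for 2 weeks. Tumour volume and body weight were followed. Tumour/control (T/C) ratio was calculated against vehicle controls.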

[13] = target: Histone deacetylase (Homo sapiens) (UniProt Q13547+O15379+Q9UBN7+Q92769+Q9UQL6+Q8WUI4+Q9BY41+Q96DB2+P56524+Q9UKV0+Q969S8); experiment: Inhibition of HDAC in human K562 cells assessed as increase in histone acetylation level after 2 to 8 hrs by flow cytometry; assay type: cell-based
How it was run: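 K562 cells were treated at 0.1, 0.5, 1 and 3 µM. Histone acetylation was measured by flow cytometry and reported as the ratio of acetylation level in treated over control cells.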

[14] = tested on: HCT-116; experiment: Cell cycle arrest in human HCT116 cells assessed as accumulation at G0/G1 phase at lower dose after 24 hrs by propidium iodide staining-based FACS analysis; assay type: functional; how it was run: as §2
[15] = tested on: HCT-116; experiment: Antitumor activity against human HCT116 cells […] in CD1 mouse at 75 mg/kg, po administered 5 days a week for 2 weeks relative to control; assay type: functional; how it was run: as §3
[16] = Cmax in CD1 mouse at 5 mg/kg, iv; assay type: ADME, organism-based; set-up: dose 5 mg/kg, route intravenous; conditions: in vivo; how it was run: as §1
[17] = Metabolic stability in human liver microsomes after 30 mins by LC-MS/MS analysis; assay type: ADME, Microsome; conditions: read-out: Stability
How it was run: (§4)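 Compounds were incubated with mouse or human liver microsomal preparation for 30 min at 37 °C. The reaction was stopped with CH3CN. Unmetabolized compound was quantified by LC-MS/MS in MRM mode and reported as percent remaining. Replicates n ≥ 2, mean values given.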

[18] = tested on: K562; experiment: Cytotoxicity against human K562 cells; assay type: functional, cell-based
[19] = Oral bioavailability in CD1 mouse at 15 mg/kg; conditions: in vivo
[20] = tested on: Mus musculus; experiment: Toxicity in CD1 mouse xenografted with human HCT116 cells assessed as body weight change at 75 to 150 mg/kg, po qd administered 5 days a week for 2 weeks; assay type: organism-based, HCT-116; set-up: dose 75-150 mg/kg, route oral; conditions: in vivo; how it was run: as §3
[21] = Solubility of the compound at pH 7.4; assay type: physicochemical; conditions: buffer
[22] = Tmax in CD1 mouse at 5 mg/kg, iv and 15 mg/kg, po; assay type: ADME, organism-based; conditions: in vivo; how it was run: as §1
[23] = tested on: HCT-116; experiment: Cell cycle arrest in human HCT116 cells assessed as accumulation at G2/M phase at higher dose after 24 hrs by propidium iodide staining-based FACS analysis; assay type: functional; how it was run: as §2
[24] = target: T1, Protein deacetylase HDAC6 (Homo sapiens, UniProt Q9UBN7); experiment: Inhibition of HDAC6 (unknown origin)
T1 sequence (Q9UBN7 whole entry): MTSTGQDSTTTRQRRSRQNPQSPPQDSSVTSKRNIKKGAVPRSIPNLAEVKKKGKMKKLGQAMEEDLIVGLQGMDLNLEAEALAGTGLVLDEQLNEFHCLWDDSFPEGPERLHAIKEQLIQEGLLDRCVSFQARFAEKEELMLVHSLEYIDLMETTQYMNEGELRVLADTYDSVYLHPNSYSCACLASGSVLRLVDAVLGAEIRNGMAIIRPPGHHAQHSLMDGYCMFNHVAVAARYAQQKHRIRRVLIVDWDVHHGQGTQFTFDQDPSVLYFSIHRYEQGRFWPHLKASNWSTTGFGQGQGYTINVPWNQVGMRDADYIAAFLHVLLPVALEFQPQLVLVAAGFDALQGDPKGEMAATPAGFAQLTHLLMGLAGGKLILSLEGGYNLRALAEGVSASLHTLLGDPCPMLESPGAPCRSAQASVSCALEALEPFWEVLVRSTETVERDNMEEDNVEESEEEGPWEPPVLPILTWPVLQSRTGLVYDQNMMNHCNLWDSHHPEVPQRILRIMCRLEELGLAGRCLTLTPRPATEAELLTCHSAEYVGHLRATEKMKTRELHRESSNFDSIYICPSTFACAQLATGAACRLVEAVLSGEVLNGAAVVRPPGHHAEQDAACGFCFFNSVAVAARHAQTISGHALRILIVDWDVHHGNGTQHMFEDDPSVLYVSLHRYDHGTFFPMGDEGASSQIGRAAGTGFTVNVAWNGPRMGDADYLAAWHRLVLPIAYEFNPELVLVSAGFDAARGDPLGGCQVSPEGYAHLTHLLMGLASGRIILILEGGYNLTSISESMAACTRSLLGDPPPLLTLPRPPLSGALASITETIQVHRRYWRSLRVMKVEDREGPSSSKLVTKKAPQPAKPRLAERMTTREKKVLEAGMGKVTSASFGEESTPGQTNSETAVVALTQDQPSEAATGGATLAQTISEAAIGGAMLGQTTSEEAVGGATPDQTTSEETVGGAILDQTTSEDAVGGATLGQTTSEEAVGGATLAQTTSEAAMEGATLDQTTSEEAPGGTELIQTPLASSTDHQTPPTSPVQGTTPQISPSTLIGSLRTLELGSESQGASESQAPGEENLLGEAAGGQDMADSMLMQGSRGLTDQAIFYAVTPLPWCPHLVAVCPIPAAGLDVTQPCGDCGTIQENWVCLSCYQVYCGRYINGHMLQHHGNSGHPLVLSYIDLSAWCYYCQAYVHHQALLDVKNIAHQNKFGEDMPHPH

[25] = target: T2, Voltage-gated inwardly rectifying potassium channel KCNH2 (Homo sapiens, UniProt Q12809); experiment: Inhibition of human ERG channel
[26] = Metabolic stability in mouse liver microsomes after 30 mins by LC-MS/MS analysis; assay type: ADME, Microsome; conditions: read-out: Stability; how it was run: as §4
[27] = Clearance in CD1 mouse at 5 mg/kg, iv and 15 mg/kg, po; assay type: ADME, organism-based; conditions: in vivo; how it was run: as §1
[28] = target: Histone deacetylase 3 (Homo sapiens, UniProt O15379); experiment: Inhibition of HDAC3 (unknown origin)
[29] = Cmax in CD1 mouse at 15 mg/kg, po; conditions: CD1, mouse, in vivo
[30] = tested on: HCT-116; experiment: Antitumor activity against human HCT116 cells […] in CD1 mouse at 150 mg/kg, po administered 5 days a week for 2 weeks relative to control; assay type: functional; how it was run: as §3
[31] = target: T2, Voltage-gated inwardly rectifying potassium channel KCNH2; experiment: Displacement of [3H]astemizole from human ERG channel transfected in HEK293 cells after 60 mins by liquid scintillation counting analysis; assay type: cell-based

Chain of Histone deacetylase 2 (Q92769 whole entry): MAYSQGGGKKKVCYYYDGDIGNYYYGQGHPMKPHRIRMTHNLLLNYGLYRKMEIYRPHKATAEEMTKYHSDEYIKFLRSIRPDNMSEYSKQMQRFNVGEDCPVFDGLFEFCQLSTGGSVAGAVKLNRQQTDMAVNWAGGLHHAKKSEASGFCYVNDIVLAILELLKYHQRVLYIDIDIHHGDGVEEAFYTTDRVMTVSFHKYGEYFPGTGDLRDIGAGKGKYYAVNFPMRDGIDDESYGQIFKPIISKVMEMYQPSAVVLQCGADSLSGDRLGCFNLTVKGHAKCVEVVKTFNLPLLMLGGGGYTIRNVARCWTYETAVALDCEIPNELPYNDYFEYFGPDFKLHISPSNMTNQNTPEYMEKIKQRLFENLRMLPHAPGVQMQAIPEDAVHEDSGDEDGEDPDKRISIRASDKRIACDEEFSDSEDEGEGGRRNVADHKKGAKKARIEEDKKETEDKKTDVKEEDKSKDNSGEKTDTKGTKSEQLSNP
Chain of Histone deacetylase 3 (O15379 whole entry): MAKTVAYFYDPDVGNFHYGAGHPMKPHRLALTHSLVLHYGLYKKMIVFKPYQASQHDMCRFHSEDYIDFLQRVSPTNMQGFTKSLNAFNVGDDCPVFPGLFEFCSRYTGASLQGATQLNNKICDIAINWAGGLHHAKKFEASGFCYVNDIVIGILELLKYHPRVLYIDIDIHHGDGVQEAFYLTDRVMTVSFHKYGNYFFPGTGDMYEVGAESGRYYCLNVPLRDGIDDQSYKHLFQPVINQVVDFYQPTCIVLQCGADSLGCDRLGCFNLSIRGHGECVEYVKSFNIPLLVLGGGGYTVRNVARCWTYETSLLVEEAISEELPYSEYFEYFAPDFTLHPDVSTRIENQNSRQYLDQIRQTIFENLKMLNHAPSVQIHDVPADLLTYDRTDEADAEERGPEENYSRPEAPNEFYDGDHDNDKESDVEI
T2 sequence (Q12809 whole entry): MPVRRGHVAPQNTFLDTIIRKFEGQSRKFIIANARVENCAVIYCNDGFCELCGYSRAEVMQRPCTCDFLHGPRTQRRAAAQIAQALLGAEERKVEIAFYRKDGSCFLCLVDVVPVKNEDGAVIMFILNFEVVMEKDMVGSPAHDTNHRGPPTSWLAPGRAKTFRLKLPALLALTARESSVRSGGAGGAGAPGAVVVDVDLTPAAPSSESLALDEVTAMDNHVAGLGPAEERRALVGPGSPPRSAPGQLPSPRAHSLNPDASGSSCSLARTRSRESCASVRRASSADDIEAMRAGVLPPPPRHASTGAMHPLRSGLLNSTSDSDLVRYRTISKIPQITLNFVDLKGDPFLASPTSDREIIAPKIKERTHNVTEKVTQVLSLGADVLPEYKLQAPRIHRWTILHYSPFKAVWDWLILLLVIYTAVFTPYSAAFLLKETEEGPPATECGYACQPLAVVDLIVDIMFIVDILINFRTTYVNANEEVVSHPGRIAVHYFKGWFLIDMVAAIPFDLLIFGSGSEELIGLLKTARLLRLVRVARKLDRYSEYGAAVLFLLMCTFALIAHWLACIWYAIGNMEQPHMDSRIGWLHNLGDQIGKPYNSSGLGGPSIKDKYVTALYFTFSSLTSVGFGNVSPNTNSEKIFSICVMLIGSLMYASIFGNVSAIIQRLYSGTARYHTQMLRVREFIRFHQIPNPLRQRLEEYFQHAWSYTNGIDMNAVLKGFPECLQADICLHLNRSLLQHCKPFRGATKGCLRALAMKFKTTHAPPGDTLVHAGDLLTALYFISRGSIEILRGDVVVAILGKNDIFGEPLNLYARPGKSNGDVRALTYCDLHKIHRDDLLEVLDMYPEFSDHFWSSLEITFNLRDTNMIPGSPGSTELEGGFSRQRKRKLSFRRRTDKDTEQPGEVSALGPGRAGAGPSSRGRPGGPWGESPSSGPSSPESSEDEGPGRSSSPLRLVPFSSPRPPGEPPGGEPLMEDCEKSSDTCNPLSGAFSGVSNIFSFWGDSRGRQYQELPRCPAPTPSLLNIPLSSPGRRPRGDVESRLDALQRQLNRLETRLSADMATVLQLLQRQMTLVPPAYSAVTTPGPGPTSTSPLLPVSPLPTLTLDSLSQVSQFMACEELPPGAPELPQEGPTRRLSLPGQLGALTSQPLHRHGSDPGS

Structure (SMILES): O=C(/C=C/c1ccc2c(c1)C(=O)NC1(CCN(CCc3ccccc3)CC1)O2)NO
IC50 [3]: 91 nM | IC50 [5]: 469 nM | IC50 [9]: 1420 nM | remaining at 0.5 h [17]: 68% | IC50 [18]: 494 nM | remaining at 0.5 h [26]: 46%

Structure (SMILES): CN1C(=O)c2cc(/C=C/C(=O)NO)ccc2OC12CCNCC2
IC50 [3]: 204 nM | IC50 [5]: 12100 nM | IC50 [9]: 17900 nM | IC50 [18]: 14200 nM

Structure (SMILES): O=C(/C=C/c1ccc2c(c1)C(=O)N(Cc1ccccc1)C1(CCN(Cc3ccc(F)cc3)CC1)O2)NO
IC50 [3]: 667 nM | IC50 [5]: 2030 nM | IC50 [9]: 3040 nM | IC50 [18]: 1570 nM

Structure (SMILES): O=C(/C=C/c1ccc2c(c1)C(=O)N(Cc1ccccc1)C1(CCN(Cc3ccccc3)CC1)O2)NO
IC50 [3]: 540 nM | IC50 [5]: 1870 nM | IC50 [9]: 2620 nM | IC50 [18]: 1720 nM

Continued, in another order:

IC50 [2]: 192 nM | IC50 [3]: 83 nM | Vd [4]: 8.5 L/kg | AUC(0-inf) [6]: 1530 ng·h/mL | AUC(0-inf) [7]: 1960 ng·h/mL | half-life [8]: 804 min | Papp A→B at 2 h [10]: 0.4 ×10⁻⁶ cm/s | inhibition [13]: Dose-dependent effect | Cmax [16]: 13.5 µM | remaining at 0.5 h [17]: 77% | bioavailability [19]: 42.8% | solubility [21]: > 200 µM | Tmax [22]: 15 min | IC50 [24]: 110 nM | remaining at 0.5 h [26]: 75% | clearance [27]: 54.5 mL/min/kg | IC50 [28]: 87 nM | Cmax [29]: 2.71 µM
Structure (SMILES): O=C(/C=C/c1ccc2c(c1)C(=O)NC1(CCN(Cc3ccccc3)CC1)O2)NO
inhibition [1]: Active | IC50 [5]: 515 nM | IC50 [9]: 1410 nM | Activity [11]: Dose-dependent effect | Activity [12]: Dose-dependent effect | Activity [14]: Active | T/C [15]: 0.59 | IC50 [18]: 582 nM | Activity [20]: Non-toxic | Activity [23]: Active | inhibition (INH) [25]: 54% | T/C [30]: 0.33

IC50 [2]: 310 nM | IC50 [3]: 108 nM | Vd [4]: 5.9 L/kg | AUC(0-inf) [6]: 1490 ng·h/mL | AUC(0-inf) [7]: 1240 ng·h/mL | Cmax [16]: 11 µM | bioavailability [19]: 27.6% | Tmax [22]: 15 min | IC50 [24]: 190 nM | clearance [27]: 55.8 mL/min/kg | IC50 [28]: 90 nM | Cmax [29]: 1.83 µM
Structure (SMILES): O=C(/C=C/c1ccc2c(c1)C(=O)CC1(CCN(Cc3ccc(F)cc3)CC1)O2)NO
IC50 [5]: 777 nM | IC50 [9]: 1320 nM | IC50 [18]: 681 nM | IC50 [31]: 2380 nM

IC50 [3]: 59 nM
Structure (SMILES): O=C(/C=C/c1ccc2c(c1)C(=O)N(Cc1ccccc1)C1(CCNCC1)O2)NO
IC50 [5]: 857 nM | IC50 [9]: 3190 nM | IC50 [18]: 1520 nM

IC50 [3]: 78 nM
Structure (SMILES): O=C(/C=C/c1ccc2c(c1)C(=O)NC1(CCNCC1)O2)NO
IC50 [5]: 6860 nM | IC50 [9]: 4810 nM | IC50 [18]: 8930 nM
